Test results published in ChEMBL document CHEMBL1155884, “Sinulodurins A and B, antiproliferative and anti-invasive diterpenes from the soft coral Sinularia dura” (J Nat Prod, 2008).
Active and inactive are the calls of the source. The rule behind the calls is not given here.

How the values were obtained:
[1] = species on record: Homo sapiens; test: Antiinvasive activity against human PC-3M-CT+ cells at 100 uM after 48 hrs by spheroid disaggregation assay; format: functional, cell-based
Method in brief: (§1)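 Spheroids formed from 5 × 10^4 cells/mL in serum-free RPMI 1640 rocked in low-attachment wells at 37 °C for 2 days (150-300 µm, ~4 × 10^4 cells each). Single spheroid placed on ECM-coated well in serum-free medium, t=0 set 1 h after plating. Photographed at t=0, cultured 48 h at 37 °C, fixed, Diff-Quik stained. Migration diameter measured by micrometer minus initial diameter; given as average percent increase in surface area.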

[2] = test system: +SA cell; test: Antiproliferative activity against mouse +SA cells assessed as cell viability at 30 uM after 4 days by MTT assay; format: functional, cell-based
Method in brief: (§2)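 Highly malignant +SA mouse mammary epithelial cells kept in serum-free medium with 10 ng/mL EGF and 10 µg/mL insulin as mitogens. Seeded 5 × 10^4 cells/well, 6 wells/group, fed medium with compound at 0.01-1000 µM. Viable cell number determined by MTT colorimetric assay after 4 days in culture, compared against vehicle control.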

[3] = test system: Aspergillus fumigatus; test: Antimicrobial activity against Aspergillus fumigatus up to 50 ug/mL; format: functional, organism-based
[4] = test system: Cryptococcus neoformans; test: Antimicrobial activity against Cryptococcus neoformans up to 50 ug/mL; format: functional, organism-based
[5] = species on record: Homo sapiens; test: Antiinvasive activity against human PC-3M-CT+ cells at 200 uM after 48 hrs by spheroid disaggregation assay; format: functional, cell-based; method in brief: as §1
[6] = test system: Mycobacterium intracellulare; test: Antimicrobial activity against Mycobacterium intracellular up to 50 ug/mL; format: functional, organism-based
[7] = test system: Candida albicans; test: Antimicrobial activity against Candida albicans up to 50 ug/mL; format: functional, organism-based
[8] = test system: Pseudomonas aeruginosa; test: Antimicrobial activity against Pseudomonas aeruginosa up to 50 ug/mL; format: functional, organism-based
[9] = test system: Escherichia coli; test: Antimicrobial activity against Escherichia coli up to 50 ug/mL; format: functional, organism-based
[10] = species on record: Homo sapiens; test: Antiinvasive activity against human PC-3M-CT+ cells at 25 uM after 48 hrs by spheroid disaggregation assay; format: functional, cell-based; method in brief: as §1
[11] = test system: Staphylococcus aureus; test: Antimicrobial activity against methicillin-resistant Staphylococcus aureus up to 50 ug/mL; format: functional, organism-based
[12] = test system: Vero; test: Cytotoxicity against african green monkey Vero cells; format: cell-based; conditions: chlorocebus sabaeus
[13] = species on record: Homo sapiens; test: Antiinvasive activity against human PC-3M-CT+ cells at 50 uM after 48 hrs by spheroid disaggregation assay; format: functional, cell-based; method in brief: as §1
[14] = Antiproliferative activity against mouse +SA cells assessed as cell viability after 4 days by MTT assay; format: functional, cell-based; conditions: 96 h; method in brief: as §2
[15] = test system: +SA cell; test: Antiproliferative activity against mouse +SA cells assessed as cell viability at 20 uM after 4 days by MTT assay; format: functional, cell-based; method in brief: as §2

C=C1C=C2[C@@H](CC1)[C@H](C)[C@H](OC(C)=O)C[C@H]2[C@H](C)C(OC(C)=O)C(=O)C=C(C)C (stereo partly drawn) [SINULODURIN A]
Activity [1]: Active
Activity [2]: Active
Activity [3]: inactive
Activity [4]: inactive
Activity [5]: Active
Activity [6]: inactive
Activity [7]: inactive
Activity [8]: inactive
Activity [9]: inactive
Activity [10]: Active
Activity [11]: inactive
Activity [12]: Not Active
Activity [13]: Active

C=C1C=C2[C@H](CC1)[C@@H](C)CC[C@@H]2[C@@H](C)CCC=C(C)C
Activity [3]: inactive
Activity [4]: inactive
Activity [6]: inactive
Activity [7]: inactive
Activity [8]: inactive
Activity [9]: inactive
Activity [11]: inactive
Activity [12]: Not Active

C=C1C=C2[C@@H](C[C@@H]1O)[C@@H](C)CC[C@@H]2[C@@H](C)CCC=C(C)C
Activity [3]: inactive
Activity [4]: inactive
Activity [6]: inactive
Activity [7]: inactive
Activity [8]: inactive
Activity [9]: inactive
Activity [11]: inactive
Activity [12]: Not Active

CC(C)=CCC/C(C)=C/CC/C(C)=C/CC[C@]1(C)CCc2cc(O)cc(C)c2O1 [DELTA-TOCOTRIENOL]
IC50 [14]: 7 µM

C=C1C=C2[C@@H](CC1)[C@H](C)CC[C@H]2[C@H](C)C(OC(C)=O)C(=O)C=C(C)C (stereo partly drawn) [SINULODURIN B]
Activity [1]: Active
Activity [15]: Active
Activity [3]: inactive
Activity [4]: inactive
Activity [5]: Active
Activity [6]: inactive
Activity [7]: inactive
Activity [8]: inactive
Activity [9]: inactive
Activity [10]: Active
Activity [11]: inactive
Activity [12]: Not Active
Activity [13]: Active
